Consider 36 compounds from paper PMC4308698 (Scientific Reports, 2015).

“Also recorded” adds a separate entry of the source.

Experiment [1] deals with T1, AlinCSP4 (Adelphocoris lineolatus, UniProt K9J9S0).
T1 sequence (K9J9S0 20-127): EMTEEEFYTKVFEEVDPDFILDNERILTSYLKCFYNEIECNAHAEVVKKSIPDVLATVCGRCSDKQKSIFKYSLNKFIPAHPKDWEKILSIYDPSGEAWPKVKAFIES
The experiment can be described thus: Fluorescence competitive binding assay with 1-NPN as probe, recombinant AlinCSP4. The following applies: for binding to AlinCSP4 (in words): competitive binding with 1-NPN. In short, it runs like this: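 Refolded, His-tag-cleaved recombinant protein at 2 μM and 1-NPN at 2 μM in Tris-HCl pH 7.4 were titrated with 1 mM competitor stock to 2–30 μM final, at 25°C. Excitation was 337 nm, with emission read at 390–460 nm. IC50 is the competitor level that halves 1-NPN fluorescence, and Ki = IC50/(1+[1-NPN]/K1-NPN). IC50 <20 μM was taken as good binding; Ki was not calculated when IC50 >30 μM.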

Experiment [2] has as its system antennae of female and male adults of A. lineolatus. Briefly: Electroantennogram. Details: species or system Adelphocoris lineolatus. The conditions noted are these: 0.01%, 0.1%, 1%, 10% v/v, normalized to 10% 3-hexanone. The method, boiled down:
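Antennae were excised from newly emerged lab-reared adults (green beans and 10% honey, 14L:10D, 29±1°C) and mounted between two electrodes with electrode gel. A 10 μL aliquot per dose was delivered in an air stream of 10 ml/sec, and signals were recorded for 5 s from 1 s before the stimulus. Paraffin oil served as control. Six antennae per sex were tested per compound, given as normalized mean ± SE and compared by one-way ANOVA (α=0.05).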

Experiment [3] has as its system AlinCSP1. The conditions noted are these: cited from earlier work.
Experiment [4] deals with antennae of female and male adults of A. lineolatus. The conditions noted are these: exceptions at 10% level; cited from earlier work.
Experiment [5] has as its system female adults of A. lineolatus. The following applies: plant volatile emitted by Bt cotton plants; cited from earlier work.
In experiment [6] the target is T2, AlinCSP6 (Adelphocoris lineolatus, UniProt K9J9R7).
T2 sequence (K9J9R7 20-132): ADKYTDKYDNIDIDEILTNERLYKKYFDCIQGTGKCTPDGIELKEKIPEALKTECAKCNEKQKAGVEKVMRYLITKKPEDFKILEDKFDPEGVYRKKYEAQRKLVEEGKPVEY
The experiment can be described thus: Binding of fluorescent probe 1-NPN to recombinant AlinCSP6. In short, it runs like this: (§1)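 Recombinant mature protein (E. coli BL21(DE3), pET30a(+)) was refolded from inclusion bodies, purified by two rounds of Ni affinity, and had the His-tag removed with enterokinase. 2 μM protein in 50 mM Tris-HCl pH 7.4 was titrated with 1 mM 1-NPN in methanol (stock) to 1–16 μM final, at 25°C. Excitation was 337 nm; emission peak was read at 390–460 nm. Analysis assumed 1:1 stoichiometry with fully active protein, using a Scatchard plot.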

The target of experiment [7] is T1, AlinCSP4. The experiment can be described thus: Binding of fluorescent probe 1-NPN to recombinant AlinCSP4. The method, boiled down: as §1
The target of experiment [8] is T3, AlinCSP5 (Adelphocoris lineolatus, UniProt K9J9X7).
T3 sequence (K9J9X7 22-127): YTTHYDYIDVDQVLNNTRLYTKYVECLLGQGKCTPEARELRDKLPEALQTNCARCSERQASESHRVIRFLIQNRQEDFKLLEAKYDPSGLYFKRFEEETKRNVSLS
The experiment can be described thus: Binding of fluorescent probe 1-NPN to recombinant AlinCSP5. In short, it runs like this:
as §1

Consider `C=C1CC/C=C(\C)CC[C@@H]2[C@@H]1CC2(C)C` [β-Caryophyllene], for which the 50% inhibitory concentration (IC50) in experiment [1] worked out at 2.26 ± 0.26 µM.
As to `CCCCCCOC(=O)CCC` [Hexyl butyrate], in experiment [2], the “EAG response (in words)” value was “more sensitive EAG responses”. Besides, in experiment [1], the IC50 is 9.22 ± 1.77 µM.
Regarding `CCCCCCOC(=O)CCCCC` [Hexyl hexanoate], the IC50 in experiment [1] was 2.36 ± 0.21 µM.
For the compound (+)-α-Pinene, the “binding to AlinCSP4 (in words)” value in experiment [1] is “no binding”.
In the case of `C=CC(=C)CCC=C(C)C` [Myrcene], the IC50 in experiment [1] was found to be 20.1 ± 0.81 µM.
Same read-out and setting: then `CCCCCCCCC=O` [Nonanal], with 13 ± 1.43 µM.
As for `CCCCCC=O` [Hexanal], the IC50 in experiment [1] worked out at 10.5 ± 2.11 µM.
On to `CC/C=C\CCOC(C)=O` [cis-3-hexenyl acetate], for which, in experiment [1], the IC50 was more than 30 µM and the “binding to AlinCSP4 (in words)” value is recorded as “no binding; also recorded: no or very weak binding”. For the same compound, the “binding affinity to AlinCSP1 (in words)” value in experiment [3] was “very good binding affinity”.
`CCCCOC(=O)CCC` [Butyl butyrate]: the IC50 in experiment [1] is 21.1 ± 0.51 µM.
Regarding `C=CC(C)(O)CCC=C(C)CCC=C(C)C` (mixture of isomers) [Nerolidol], the IC50 in experiment [1] worked out at 2 ± 0.17 µM. For the same compound, the “EAG response of terpenoids (in words)” value in experiment [4] is reported as “good EAG responses”.
With `CCCCCCCCCOC(C)=O` [Nonyl acetate], the IC50 in experiment [1] came to 5.83 ± 0.44 µM.
Regarding `O=Cc1ccccc1` [Benzaldehyde], the IC50 in experiment [1] is 14.3 ± 1.86 µM.
Take `CCCC(=O)CC` [Ligand 3-Hexanone, 3-Hexanone]: the “attraction of female adults (in words)” value in experiment [5] is “strongly attract”. The IC50 in experiment [1] worked out at 24.2 ± 0.84 µM.
For `CCC/C=C/C=O` [trans-2-Hexenal], the IC50 in experiment [1] was found to be 16.3 ± 0.51 µM.
For the compound `C=C(C)[C@H]1CC=C(C)CC1` [Limonene], the “binding to AlinCSP4 (in words)” value in experiment [1] is recorded as “no binding”. For the same compound, the “EAG response of terpenoids (in words)” value in experiment [4] was “good EAG responses”.
Take `CCCCCCO` [Ligand 1-Hexanol, 1-Hexanol]: in experiment [1], the IC50 came out at 12.5 ± 0.88 µM.
On the same count and under the same terms, the figure for `CC/C=C\CCO` [cis-3-Hexen-1-ol] is 21.7 ± 0.88 µM; for `CCCC(=O)OCC` [Ethyl butyrate] it is 9.81 ± 1.55 µM.
As to `C=C1CCC2CC1C2(C)C` (stereo not drawn) [β-Pinene], in experiment [1], the IC50 was more than 30 µM and the “binding to AlinCSP4 (in words)” value is given as “no binding”.
As for `c1ccc2[nH]ccc2c1` [Indole], the IC50 in experiment [1] was 23.3 ± 1.6 µM.
The same measure, in the same setting: the figure for `CCCCC(C)=O` [Ligand 2-Hexanone, 2-Hexanone] is 25.7 ± 0.53 µM; for `CC(=O)c1ccccc1` [Acetophenone] it is 27.5 ± 1.73 µM; for `CCCCCCCCCCC` [Undecane] it is 7.13 ± 1.29 µM.
Same read-out and setting: the figure for `CCCCC(C)O` (stereo not drawn) [Ligand 2-Hexanol, 2-Hexanol] is 9.63 ± 0.3 µM.
As for `C=C/C(C)=C/CC=C(C)C` [trans-β-Ocimene, trans -β-Ocimene], the “binding to AlinCSP4 (in words)” value in experiment [1] is “no binding”.
As for `CCCCCCC(C)=O` [Ligand 2-Octanone, 2-Octanone], the IC50 in experiment [1] was 25.2 ± 2.39 µM.
On the same count and under the same terms, the figure for `COC(=O)c1ccccc1O` [Methyl salicylate] is 12.7 ± 2.01 µM.
On to `CC(=O)CCC=C(C)C` [6-Methyl-5-hepten-2-one], for which the IC50 in experiment [1] amounted to 20.2 ± 2.62 µM.
On the same count and under the same terms, then `CCCCCCC=O` [Heptanal], with 11.4 ± 0.47 µM.
For the compound `CC1=CC[C@H](C(C)C)C=C1` [α-Phellandrene], in experiment [1], the half-maximal inhibitory concentration (IC50) was more than 30 µM and the “binding to AlinCSP4 (in words)” value is reported as “no binding”. For the same compound, the “EAG response of terpenoids (in words)” value in experiment [4] is “good EAG responses”.
Turning to `CCCCCC(C)=O` [Ligand 2-Heptanone, 2-Heptanone], in experiment [1], the IC50 turned out to be 27.3 ± 0.6 µM.
The same measure, in the same setting: the figure for `CC(=O)/C=C/C1=C(C)CCCC1(C)C` [β-Ionone] is 10.1 ± 1.24 µM.
Same read-out and setting: the figure for `Cc1ccc(C=O)cc1C` [3,4-Dimethyl-benzaldehyde] is 10.6 ± 0.75 µM.
On to `CCC/C=C/COC(=O)CCC` [trans-2-hexenyl butyrate], for which the “EAG response (in words)” value in experiment [2] was “more sensitive EAG responses”. Besides, the IC50 in experiment [1] came to 11 ± 2.09 µM.
Consider `c1ccc(Nc2cccc3ccccc23)cc1` [Ligand 1-NPN, N-phenyl-1-naphthylamine], for which the Kd is 8.3 ± 1.8 µM in experiment [6], 2.8 ± 0.4 µM in experiment [7] and 4.2 ± 0.5 µM in experiment [8].
Consider `CCCCCCCC=O` [Octanal], for which, in experiment [1], the IC50 was found to be 10.9 ± 0.86 µM.

The term IC50 denotes the concentration needed to halve the response being measured. Usually Kd stands for the equilibrium constant for the complex coming apart.
